Key:
Acinetobacter baumannii [1] = experiment: Antibacterial activity against Acinetobacter baumannii AB5075 assessed as reduction in bacterial growth incubated for 16 hrs by broth microdilution method; type: functional
Acinetobacter baumannii [2] = experiment: Potentiation of Clarithromycin antibacterial activity against Acinetobacter baumannii AB5075 assessed as clarithromycin MIC at 7.5 uM incubated for 16 hrs by broth microdilution method; type: functional
Acinetobacter baumannii [3] = experiment: Potentiation of Clarithromycin antibacterial activity against Acinetobacter baumannii AB5075 assessed as clarithromycin MIC at 5 uM incubated for 16 hrs by broth microdilution method; type: functional
Acinetobacter baumannii [4] = experiment: Potentiation of Clarithromycin antibacterial activity against Acinetobacter baumannii AB5075 assessed as fold reduction in clarithromycin MIC at 30 uM incubated for 16 hrs by broth microdilution method; type: functional
How it was run: (§1)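 Checkerboard-style potentiation by broth microdilution. 6 h day cultures in CAMHB diluted to 5×10^5 CFU/mL. Adjuvant added from 10 mM DMSO stock at fixed concentration throughout. […] Controls: antibiotic alone, adjuvant alone, media only. Incubated stationary at 37 °C for 16 h. MIC is lowest concentration with no visible growth; fold reduction taken against the antibiotic-alone lane.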

Acinetobacter baumannii [5] = experiment: Potentiation of Clarithromycin antibacterial activity against Acinetobacter baumannii AB5075 assessed as fold reduction in clarithromycin MIC at 7.5 uM incubated for 16 hrs by broth microdilution method; type: functional; how it was run: as §1
Acinetobacter baumannii [6] = experiment: Potentiation of Clarithromycin antibacterial activity against Acinetobacter baumannii AB5075 assessed as clarithromycin MIC at 10 uM incubated for 16 hrs by broth microdilution method; type: functional
[7] = Therapeutic index, ratio of IC50 for antiproliferative against human HepG2 cells assessed as reduction in cell viability to MIC for potentiation of Clarithromycin antibacterial activity against Acinetobacter baumannii […] assessed as clarithromycin MIC; type: toxicity, cell-based; conditions: read-out: TI
Acinetobacter baumannii [8] = experiment: Potentiation of Clarithromycin antibacterial activity against Acinetobacter baumannii AB5075 assessed as clarithromycin MIC at 1.5 uM incubated for 16 hrs by broth microdilution method; type: functional; how it was run: as §1
Acinetobacter baumannii [9] = experiment: Potentiation of Clarithromycin antibacterial activity against Acinetobacter baumannii AB967 assessed as clarithromycin MIC at 10 uM incubated for 16 hrs by broth microdilution method; type: functional
Acinetobacter baumannii [10] = experiment: Potentiation of Clarithromycin antibacterial activity against Acinetobacter baumannii AB4498 assessed as clarithromycin MIC at 10 uM incubated for 16 hrs by broth microdilution method; type: functional
Acinetobacter baumannii [11] = experiment: Potentiation of Clarithromycin antibacterial activity against Acinetobacter baumannii AB5674 assessed as clarithromycin MIC at 10 uM incubated for 16 hrs by broth microdilution method; type: functional
Acinetobacter baumannii [12] = experiment: Potentiation of Clarithromycin antibacterial activity against Acinetobacter baumannii AB5711 assessed as clarithromycin MIC at 10 uM incubated for 16 hrs by broth microdilution method; type: functional
Acinetobacter baumannii [13] = experiment: Potentiation of Azithromycin antibacterial activity against Acinetobacter baumannii AB5075 assessed as azithromycin MIC at 20 uM incubated for 16 hrs by broth microdilution method; type: functional
Acinetobacter baumannii [14] = experiment: Potentiation of Azithromycin antibacterial activity against Acinetobacter baumannii AB5075 assessed as azithromycin MIC at 10 uM incubated for 16 hrs by broth microdilution method; type: functional
Acinetobacter baumannii [15] = experiment: Potentiation of Azithromycin antibacterial activity against Acinetobacter baumannii AB5075 assessed as azithromycin MIC at 2.5 uM incubated for 16 hrs by broth microdilution method; type: functional
Acinetobacter baumannii [16] = experiment: Potentiation of erythromycin antibacterial activity against Acinetobacter baumannii AB5075 assessed as erythromycin MIC at 30 uM incubated for 16 hrs by broth microdilution method; type: functional
Acinetobacter baumannii [17] = experiment: Potentiation of erythromycin antibacterial activity against Acinetobacter baumannii AB5075 assessed as erythromycin MIC at 20 uM incubated for 16 hrs by broth microdilution method; type: functional
Acinetobacter baumannii [18] = experiment: Potentiation of erythromycin antibacterial activity against Acinetobacter baumannii AB5075 assessed as erythromycin MIC at 10 uM incubated for 16 hrs by broth microdilution method; type: functional
Acinetobacter baumannii [19] = experiment: Potentiation of rifampicin antibacterial activity against Acinetobacter baumannii AB5075 assessed as rifampicin MIC at 10 uM incubated for 16 hrs by broth microdilution method; type: functional
Acinetobacter baumannii [20] = experiment: Potentiation of rifampicin antibacterial activity against Acinetobacter baumannii AB5075 assessed as rifampicin MIC at 7.5 uM incubated for 16 hrs by broth microdilution method; type: functional
How it was run: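 A. baumannii AB5075 6 h day cultures in CAMHB subcultured to 5×10^5 CFU/mL; adjuvant added from 10 mM DMSO stock at fixed concentration, then rifampicin (DMSO) twofold serially diluted in adjuvant-containing broth. Antibiotic-alone and adjuvant-alone control lanes.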

Acinetobacter baumannii [21] = experiment: Potentiation of rifampicin antibacterial activity against Acinetobacter baumannii AB5075 assessed as fold reduction in rifampicin MIC at 10 uM incubated for 16 hrs by broth microdilution method; type: functional
Klebsiella pneumoniae [22] = experiment: Antibacterial activity against Klebsiella pneumoniae ATCC BAA-2146 assessed as inhibition of bacterial growth incubated for 16 hrs by broth microdilution method; type: functional
How it was run: (§2)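 Standalone MIC by broth microdilution. 6 h day cultures in cation-adjusted Mueller-Hinton broth (CAMHB) diluted to 5×10^5 CFU/mL. Compound added from 10 mM DMSO stock to 200 μM (highest concentration), then twofold serial dilution. Incubated stationary at 37 °C for 16 h.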

Escherichia coli [23] = experiment: Antibacterial activity against Escherichia coli ATCC 25922 assessed as inhibition of bacterial growth incubated for 16 hrs by broth microdilution method; type: functional; how it was run: as §2
Klebsiella pneumoniae [24] = experiment: Potentiation of Clarithromycin antibacterial activity against Klebsiella pneumoniae ATCC BAA-2146 assessed as clarithromycin MIC at 10 uM incubated for 16 hrs by broth microdilution method; type: functional
Klebsiella pneumoniae [25] = experiment: Potentiation of Clarithromycin antibacterial activity against Klebsiella pneumoniae ATCC BAA-2146 assessed as clarithromycin MIC at 7.5 uM incubated for 16 hrs by broth microdilution method; type: functional
Pseudomonas aeruginosa [26] = experiment: Potentiation of Clarithromycin antibacterial activity against Pseudomonas aeruginosa PAO1 assessed as clarithromycin MIC at 30 uM incubated for 16 hrs by broth microdilution method; type: functional
Pseudomonas aeruginosa [27] = experiment: Potentiation of Clarithromycin antibacterial activity against Pseudomonas aeruginosa PAO1 assessed as clarithromycin MIC at 20 uM incubated for 16 hrs by broth microdilution method; type: functional; how it was run: as §1
Escherichia coli [28] = experiment: Potentiation of Clarithromycin antibacterial activity against Escherichia coli ATCC 25922 assessed as clarithromycin MIC at 3.75 uM incubated for 16 hrs by broth microdilution method; type: functional
Escherichia coli [29] = experiment: Potentiation of Clarithromycin antibacterial activity against Escherichia coli ATCC 25922 assessed as clarithromycin MIC at 3 uM incubated for 16 hrs by broth microdilution method; type: functional
Escherichia coli [30] = experiment: Potentiation of Clarithromycin antibacterial activity against Escherichia coli ATCC 25922 assessed as clarithromycin MIC at 2.5 uM incubated for 16 hrs by broth microdilution method; type: functional; how it was run: as §1
[31] = Stability of compound in human plasma assessed as parent compound remaining measured at 4 hrs; type: ADME, cell-free
How it was run: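 Compound at 20 μM final in human plasma (from 10 mM DMSO stock), 37 °C; aliquots at 0, 30, 60, 120, 240 min quenched in internal standard in 1:1 ACN/MeOH, centrifuged, supernatant analysed by UPLC-MRM. Peak-area ratio to internal standard expressed as % parent remaining relative to 0 min; half-life calculated.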

With `Cl.Cl.Nc1nc(-c2ccc(NC(=O)Nc3cccc(-c4c[nH]c(N)n4)c3F)cc2F)c[nH]1` as the compound, how does the MIC (Acinetobacter baumannii [1]) read?
Its MIC is over 200 µM.

What about the MIC (Acinetobacter baumannii [2]) of the same compound?
Its MIC is at most 0.062 µg/mL.

What about the MIC (Acinetobacter baumannii [3]) of the same compound?
Its MIC is at most 0.062 µg/mL.

What about the “fold change (FC)” value (Acinetobacter baumannii [4]) of the same compound?
The value was “>=512”.

And the “fold change (FC)” value (Acinetobacter baumannii [5])?
Its value is “>=512”.

What about the MIC (Acinetobacter baumannii [6]) of the same compound?
Its MIC is at most 0.062 µg/mL.

What about the selectivity ratio [7] of the same compound?
Its selectivity ratio is 287.

And the MIC (Acinetobacter baumannii [8])?
The MIC was 2 µg/mL.

And the MIC (Acinetobacter baumannii [9])?
Its MIC is at most 0.062 µg/mL.

And the MIC (Acinetobacter baumannii [10])?
Its MIC is at most 0.062 µg/mL.

What about the MIC (Acinetobacter baumannii [11]) of the same compound?
The MIC was at most 0.062 µg/mL.

And the MIC (Acinetobacter baumannii [12])?
Its MIC is at most 0.062 µg/mL.

What about the MIC (Acinetobacter baumannii [13]) of the same compound?
The MIC was at most 0.062 µg/mL.

What about the MIC (Acinetobacter baumannii [14]) of the same compound?
The MIC was 0.125 µg/mL.

What about the MIC (Acinetobacter baumannii [15]) of the same compound?
The MIC was 32 µg/mL.

And the MIC (Acinetobacter baumannii [16])?
Its MIC is at most 0.062 µg/mL.

What about the MIC (Acinetobacter baumannii [17]) of the same compound?
Its MIC is at most 0.062 µg/mL.

And the MIC (Acinetobacter baumannii [18])?
Its MIC is at most 0.062 µg/mL.

And the MIC (Acinetobacter baumannii [19])?
Its MIC is 0.007 µg/mL.

And the MIC (Acinetobacter baumannii [20])?
The MIC was 0.015 µg/mL.

What about the “fold change (FC)” value (Acinetobacter baumannii [21]) of the same compound?
The value was 32.

And the MIC (Klebsiella pneumoniae [22])?
Its MIC is over 200 µM.

What about the MIC (Escherichia coli [23]) of the same compound?
The MIC was 12.5 µM.

And the MIC (Klebsiella pneumoniae [24])?
The MIC was 2 µg/mL.

And the MIC (Klebsiella pneumoniae [25])?
Its MIC is 16 µg/mL.

And the MIC (Pseudomonas aeruginosa [26])?
The MIC was 0.5 µg/mL.

And the MIC (Pseudomonas aeruginosa [27])?
The MIC was 16 µg/mL.

What about the MIC (Escherichia coli [28]) of the same compound?
The MIC was 0.125 µg/mL.

And the MIC (Escherichia coli [29])?
The MIC was 4 µg/mL.

And the MIC (Escherichia coli [30])?
Its MIC is 32 µg/mL.

And the Stability [31]?
The Stability was 76%.
